Several values for one entry are separate records, joined by “and”; a condition that tells them apart may be missing. Identical values can stand only once.

In general, T/C refers to the ratio of treated to control.

Series [1] deals with P388. As to the kind of experiment: Compound was tested for antitumor activity in P-388 lymphocytic leukemia system at 25 mg/kg dose levels per injection. It is filed as functional, Mus musculus. In short, it runs like this:
(§1)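 P-388 leukemia in vivo, dosed Q01D×09 (one injection daily for 9 days, mg/kg per injection). Activity is %T/C, the median lifetime of treated animals divided by that of controls, ×100. Live animals on day 4 were counted against the total (survivors day 4). Repeat tests were done independently at different times.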

Series [2] relates to P388. In words: (§2) Antitumor activity in P-388 lymphocytic leukemia system at 50 mg/kg dose levels per injection. The format is functional, Mus musculus. The procedure, abridged:
as §1

The test system of series [3] is P388. As to the kind of experiment: Compound was tested for antitumor activity in P-388 lymphocytic leukemia system at 400 mg/kg dose levels per injection; 5/5. It is filed as functional, Mus musculus. The procedure, abridged:
(§3)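 P-388 leukemia in animals, Q01D×09 schedule: dose given daily for 9 days, in mg/kg per injection. Read-outs are survivors on day 4 (live/total animals), body-weight difference test minus control (g), and % T/C (median lifetime of treated ÷ median lifetime of controls × 100). Some compounds were tested in independent runs at different times.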

The test system of series [4] is P388. In words: Compound was tested for antitumor activity in P-388 lymphocytic leukemia system 25 mg/kg dose levels per injection. It is filed as functional, Mus musculus. The procedure, abridged: as §1
Series [5] is described as follows: Solubility was determined; INS= less than 0.1. The format is physicochemical.
The test system of series [6] is P388. In words: (§4) Antitumor activity in P-388 lymphocytic leukemia system at 200 mg/kg dose levels per injection. The format is functional, Mus musculus. To be noted: 200 mg/kg. The procedure, abridged:
as §1

For series [7], the system named is P388. In words: (§5) Antitumor activity in P-388 lymphocytic leukemia system at 100 mg/kg dose levels per injection. The format is functional, Mus musculus. The procedure, abridged: as §3
Series [8] has as its system P388. Described as §2. It is filed as functional, Mus musculus. The procedure, abridged:
as §3
The source holds these as a separate data set.

The test system of series [9] is P388. As to the kind of experiment: Compound was tested for antitumor activity in P-388 lymphocytic leukemia system at 200 mg/kg dose levels per injection; 5/5. It is filed as functional, Mus musculus. The procedure, abridged:
as §3

In series [10] the test system is P388. In words: Compound was tested for antitumor activity in P-388 lymphocytic leukemia system at 100 mg/kg dose levels per injection; 5/5. It is filed as functional, Mus musculus. In short, it runs like this:
as §3

For series [11], the system named is P388. As to the kind of experiment: Antitumor activity in P-388 lymphocytic leukemia system at 25 mg/kg dose levels per injection. The format is functional, Mus musculus. In short, it runs like this:
as §3

In series [12] the test system is P388. As to the kind of experiment: Compound was tested for antitumor activity in P-388 lymphocytic leukemia system at 50 mg/kg dose levels per injection; 5/5. The format is functional, Mus musculus. In short, it runs like this:
as §3

The test system of series [13] is P388. The description is as §5. It is filed as functional, Mus musculus. The procedure, abridged: as §1
The source holds these as a separate data set.

The test system of series [14] is P388. In words: Compound was tested for antitumor activity in P-388 lymphocytic leukemia system. at 400 mg/kg dose levels per injection. It is filed as functional, Mus musculus. In short, it runs like this: as §1
Series [15] has as its system P388. In words: Antitumor activity in P-388 lymphocytic leukemia system and the difference in body weight was calculated at 50 mg/kg dose levels per injection. It is filed as functional, Mus musculus.
Series [16] deals with P388. Described as §4. It is filed as functional, Mus musculus. The procedure, abridged: as §3
The subject of series [17] is P388. As to the kind of experiment: Compound was tested for antitumor activity in P-388 lymphocytic leukemia system and the difference in body weight was calculated at 400 mg/kg dose levels per injection. It is filed as functional, Mus musculus.
Series [18] deals with P388. In words: Compound was tested for antitumor activity in P-388 lymphocytic leukemia system at 200 mg/kg dose levels per injection. It is filed as functional, organism-based. More on the design: dose 200 mg/kg. To be noted: Mus musculus. The procedure, abridged: as §1
In series [19] the test system is P388. As to the kind of experiment: Compound was tested for antitumor activity in P-388 lymphocytic leukemia system at 100 mg/kg dose levels per injection; 5/6. It is filed as functional, Mus musculus. The procedure, abridged:
as §3

For series [20], the system named is P388. In words: Antitumor activity in P-388 lymphocytic leukemia system and the difference in body weight was calculated at 200 mg/kg dose levels per injection. It is filed as functional, Mus musculus.
The test system of series [21] is P388. As to the kind of experiment: Antitumor activity in P-388 lymphocytic leukemia system at 25 mg/kg dose levels per injection. It is filed as functional, Mus musculus. In short, it runs like this:
as §1

Series [22] deals with P388. As to the kind of experiment: Compound was tested for antitumor activity in P-388 lymphocytic leukemia system at 100 mg/kg dose levels per injection; Toxic. It is filed as functional, organism-based. More on the design: dose 100 mg/kg. To be noted: Mus musculus. The procedure, abridged: as §1
Series [23] has as its system P388. In words: Compound was tested for antitumor activity in P-388 lymphocytic leukemia system at 200 mg/kg dose levels per injection; 2/6. It is filed as functional, Mus musculus. In short, it runs like this:
as §3

The subject of series [24] is P388. As to the kind of experiment: Compound was tested for antitumor activity in P-388 lymphocytic leukemia system at 200 mg/kg dose levels per injection; 4/6. The format is functional, Mus musculus. In short, it runs like this:
as §3

The subject of series [25] is P388. In words: Antitumor activity in P-388 lymphocytic leukemia system and the difference in body weight calculated at 100 mg/kg dose levels per injection. It is filed as functional, Mus musculus.
The test system of series [26] is P388. In words: Compound was tested for antitumor activity in P-388 lymphocytic leukemia system. at 400 mg/kg dose levels per injection; Toxic. It is filed as functional, organism-based. More on the design: dose 400 mg/kg. To be noted: Mus musculus. In short, it runs like this: as §1
The subject of series [27] is P388. In words: Compound was tested for antitumor activity in P-388 lymphocytic leukemia system. The difference in body weight was calculated at 25 mg/kg dose levels per injection. It is filed as functional, Mus musculus.
Series [28] relates to P388. In words: Compound was tested for antitumor activity in P-388 lymphocytic leukemia system at 400 mg/kg dose levels per injection; 6/6. The format is functional, Mus musculus. The procedure, abridged: as §3
The subject of series [29] is P388. As to the kind of experiment: Compound was tested for antitumor activity in P-388 lymphocytic leukemia system. at 200 mg/kg dose levels per injection; Toxic. The format is functional, organism-based. More on the design: dose 200 mg/kg. The note with it: Mus musculus. In short, it runs like this:
as §1

The test system of series [30] is P388. In words: Antitumor activity in P-388 lymphocytic leukemia system and the difference in body weight was calculated at 25 mg/kg dose levels per injection. It is filed as functional, Mus musculus.
The nature of series [31]: Solubility was determined. It is filed as physicochemical.
Series [32] concerns P388. In words: Compound was tested for antitumor activity in P-388 lymphocytic leukemia system at 200 mg/kg dose levels per injection; 5/6. It is filed as functional, Mus musculus. In short, it runs like this:
as §3

For series [33], the system named is P388. In words: Compound was tested for antitumor activity in P-388 lymphocytic leukemia system at 50 mg/kg dose levels per injection;6/6. The format is functional, Mus musculus. In short, it runs like this:
as §3

`CC(=O)OCN1C(=O)C2C3C=CC(C2C1=O)C1C2C(=O)N(COC(C)=O)C(=O)C2C31` (centres undefined): the T/C in the series on P388 [1] is 117%; with P388 [2] (50 mg/kg), 140% and 115%; in the series on P388 [6], 180% and 133%; in the series on P388 [13] (100 mg/kg), 118% and 155%; in the series with P388 [14], 208%. In addition, the “Survivors at day 4” value is recorded as 5 in the series with P388 [3]; 6 with P388 [7]; 6 in the series with P388 [8]; 5 in the series with P388 [9]; 5 with P388 [10]; 6 in the series on P388 [11]. Besides, the “Survivors at day 4” value stood at 5 in the series on P388 [12] and 6 in the series on P388 [16]. Besides, the Weight difference with P388 [4] is -0.1 g; in the series with P388 [15] (50 mg/kg), -0.4 g and -0.7 g; with P388 [17] it was -2.2 g. Besides, in [5], the Solubility entry is “Insoluble”.
`O=C(O)CCC(=O)OCN1C(=O)C2C3C=CC(C2C1=O)C1C2C(=O)N(COC(=O)CCC(=O)O)C(=O)C2C31` (centres undefined): the T/C in the series with P388 [2] (50 mg/kg) is 115% and 116%; with P388 [18], “Toxic”; in the series on P388 [21] (25 mg/kg) it was 103% and 107%; in the series with P388 [22], “Toxic”; with P388 [13], 165%. The “Survivors at day 4” value in the series with P388 [7] was determined as 6; in the series with P388 [8], 6; in the series with P388 [19], 5; in the series with P388 [23] it was 2; with P388 [11], 6; with P388 [24], 4. In addition, the Weight difference in the series on P388 [20] (200 mg/kg) is -6.7 g and -6.9 g; in the series on P388 [25] (100 mg/kg) it was -4.4 g and -3.1 g.
For the compound `O=C1C2C3C=CC(C2C(=O)N1CN1CCSCC1)C1C2C(=O)N(CN4CCSCC4)C(=O)C2C31` (centres undefined), the T/C with P388 [1] was 99%; in the series with P388 [2] (50 mg/kg), 166% and 121%; in the series on P388 [26], “Toxic”; in the series on P388 [6], 166% and 194%; with P388 [13] (100 mg/kg), 148% and 165%. In addition, the Solubility entry in series [5] is “Insoluble”. The Weight difference was -1.3 g in the series on P388 [27]; -5.1 g and -5.2 g in the series on P388 [20] (200 mg/kg); -1.4 g and -2.1 g with P388 [15] (50 mg/kg); -5.7 g in the series with P388 [17]; -2.9 g and -2.1 g in the series on P388 [25] (100 mg/kg). Besides, the “Survivors at day 4” value in the series on P388 [7], in the series with P388 [8], in the series on P388 [11], with P388 [16] and with P388 [28] was 6 throughout.
As to `O=C1C2C3CCC(C2C(=O)N1CO)C1C2C(=O)N(CO)C(=O)C2C31` (centres undefined), the T/C entry is “Toxic” with P388 [29], 145% in the series with P388 [2], 102% in the series on P388 [21] and 205% with P388 [13]. Besides, the “Survivors at day 4” value in the series on P388 [7] is on record as 6; in the series on P388 [32], 5; in the series with P388 [33], 6; with P388 [11] it was 6. The Weight difference with P388 [30] is listed as 0.1 g; with P388 [20] it was -4.7 g; in the series with P388 [15], -1.8 g; with P388 [25], -3.3 g. Also, the Solubility in [31] was 1%.

The values above are taken from ChEMBL document CHEMBL1123476, “Synthesis of congeners and prodrugs of the benzene maleimide photoadduct mitindomide as potential antitumor agents. 2” (J Med Chem, 1986).
